This is an account of results in ChEMBL document CHEMBL1649406, “Synthesis and anti-mycobacterial activities of triazoloquinolones” (Eur J Med Chem, 2011).

Series [1] deals with Pseudomonas aeruginosa. The experiment in a line: Antibacterial activity against Pseudomonas aeruginosa after 18 to 24 hrs by broth microdilution method. The format is functional. An outline of the steps: (§1)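 Broth microdilution per CLSI; compounds dissolved in DMSO at 10 mg/mL stock, serially diluted in Mueller Hinton Broth, mixed with equal volume of bacterial inoculum (final […]); incubated 37 °C for 18–24 h; MIC taken as lowest concentration preventing visible growth; duplicate determinations.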

In series [2] the test system is Enterococcus faecalis. The experiment in a line: Antibacterial activity against Enterococcus faecalis after 18 to 24 hrs by broth microdilution method. The class given is functional. An outline of the steps:
as §1
For orientation: Broth dilution looks for growth in wells or tubes with falling amounts of substance.

The test system of series [3] is Acinetobacter baumannii. The experiment in a line: Antibacterial activity against Acinetobacter baumannii after 18 to 24 hrs by broth microdilution method. The format is functional. An outline of the steps: as §1
The test system of series [4] is Klebsiella pneumoniae. Nature of the series: Antibacterial activity against Klebsiella pneumoniae after 18 to 24 hrs by broth microdilution method. The class given is functional. An outline of the steps:
as §1

Series [5] has as its system Mycolicibacterium smegmatis. Nature of the series: Antimycobacterial activity against Mycobacterium smegmatis MC2 155 after 72 hrs by broth microdilution method. The class given is functional. The settings on record: str. MC2 155, 72 h. An outline of the steps:
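Strains were pre-grown in Middlebrook 7H11 with OADC. The microdilution assay ran in sealed 96-well plates at 37 °C and was read after 72 h for M. smegmatis mc²155 and after 7 days for M. bovis BCG.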

In series [6] the test system is Enterobacter cloacae. The experiment in a line: Antibacterial activity against Enterobacter cloacae after 18 to 24 hrs by broth microdilution method. The class given is functional. An outline of the steps: as §1
Series [7] relates to Escherichia coli. Nature of the series: Antibacterial activity against Escherichia coli after 18 to 24 hrs by broth microdilution method. The class given is functional. An outline of the steps: as §1
Series [8] relates to Staphylococcus epidermidis. The experiment in a line: Antibacterial activity against Staphylococcus epidermidis after 18 to 24 hrs by broth microdilution method. The format is functional. An outline of the steps:
as §1

Series [9] has as its system Candida albicans. Nature of the series: Antifungal activity against Candida albicans after 48 hrs by NCCLS method. The format is functional. An outline of the steps: (§2)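 NCCLS yeast broth dilution; inocula from 48 h, 35 °C Sabouraud agar cultures diluted to 10⁶ CFU/mL; compounds from 10 mg/mL DMSO stock serially diluted in RPMI-1640, added to equal volume of fungal suspension in round-bottom microplates; incubated 35 °C for 48–72 h; MIC in duplicate.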

In series [10] the test system is Staphylococcus aureus. Nature of the series: Antibacterial activity against Staphylococcus aureus after 18 to 24 hrs by broth microdilution method. The class given is functional. An outline of the steps:
as §1

In series [11] the test system is Stenotrophomonas maltophilia. The experiment in a line: Antibacterial activity against Stenotrophomonas maltophilia after 18 to 24 hrs by broth microdilution method. The format is functional. An outline of the steps:
as §1

In series [12] the test system is Mycobacterium tuberculosis. Nature of the series: Antimycobacterial activity against Mycobacterium tuberculosis H37Ra by twofold agar dilution method. The class given is functional. An outline of the steps: (§3)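 Strains grown in Middlebrook 7H11 with OADC. Suspensions at McFarland 1 turbidity were diluted 1:10, 1:100 and 1:10,000 in Middlebrook 7H9. These were inoculated onto duplicate Middlebrook 7H11 plates containing serial concentrations of compound.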
On the technique in general: In agar dilution, organisms are placed on agar that contains the substance at set levels.

For series [13], the system named is Mycobacterium tuberculosis. The experiment in a line: Antimycobacterial activity against Mycobacterium tuberculosis H37Rv by twofold agar dilution method. The format is functional. An outline of the steps:
as §3

Series [14] concerns Candida tropicalis. The experiment in a line: Antifungal activity against Candida tropicalis after 48 hrs by NCCLS method. The format is functional. An outline of the steps:
as §2

Series [15] is described as follows: Cytotoxicity against human MT4 cells after 96 hrs by MTT assay. The format is cell-based. An outline of the steps: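 Exponentially growing MT-4 cells (CD4+ T-cells carrying integrated HTLV-1) seeded at 1 × 10⁵ cells/mL in RPMI-1640 with 10% FCS, penicillin and streptomycin; exposed to serial compound dilutions at 37 °C, humidified 5% CO₂; viability read by MTT after 96 h; CC50 derived.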
(Tetrazolium assays rely on reduction of a dye to a coloured formazan, in cell work by metabolically active cells.)

Values after ≈ are worked out from the molar mass of the structure shown.

For the molecule `Cn1cc(C(=O)O)c(=O)c2ccc3c(nnn3Cc3ccccc3)c21`, the MIC (commonly the least concentration at which growth counts as inhibited) in series [1] was more than 64 µg/mL; in [2], more than 64 µg/mL; in series [3], more than 64 µg/mL; in series [4] it was more than 64 µg/mL; in [5], 32 µg/mL (≈ 95.7 µM); in [6] it was more than 64 µg/mL. The MIC is more than 64 µg/mL in [7]; more than 64 µg/mL in series [8]; more than 64 µg/mL in series [9]; more than 64 µg/mL in [10]; more than 64 µg/mL in [11]; 4 µg/mL (≈ 12 µM) in series [12]. In addition, the minimum inhibitory concentration (MIC) was 8 µg/mL (≈ 23.9 µM) in series [13] and more than 64 µg/mL in [14]. For the same molecule, in series [15], the CC50 (as a rule, the concentration giving 50% cytotoxicity) at 96 h is more than 100 µg/mL.

With `CCCCn1cc(C(=O)O)c(=O)c2ccc3c(nnn3Cc3ccccc3)c21`, the MIC in [1] is more than 64 µg/mL; in series [2], more than 64 µg/mL; in series [3], more than 64 µg/mL; in series [4] it was more than 64 µg/mL; in series [5], more than 128 µg/mL; in series [6], more than 64 µg/mL. Further, the MIC in series [7] is more than 64 µg/mL; in series [8], more than 64 µg/mL; in series [9], more than 64 µg/mL; in [10] it was more than 64 µg/mL; in series [11], more than 64 µg/mL; in [12], 64 µg/mL (≈ 170 µM). The MIC was 64 µg/mL (≈ 170 µM) in series [13] and more than 64 µg/mL in [14].

For `Cn1nnc2c3c(ccc21)c(=O)c(C(=O)O)cn3C(C)(C)C`, the MIC in series [1] was more than 64 µg/mL; in series [2] it was more than 64 µg/mL; in series [3], more than 64 µg/mL; in [4], more than 64 µg/mL; in series [5], 32 µg/mL (≈ 107 µM); in series [6] it was more than 64 µg/mL. The MIC was more than 64 µg/mL in series [7]; more than 64 µg/mL in series [8]; more than 64 µg/mL in series [9]; more than 64 µg/mL in series [10]; more than 64 µg/mL in [11]; 8 µg/mL (≈ 26.6 µM) in series [12]. The minimal inhibitory concentration (MIC) in series [13] was 16 µg/mL (≈ 53.3 µM); in series [14], more than 64 µg/mL. This molecule showed a CC50 at 96 h in series [15] of more than 100 µg/mL.

For the molecule `C=C(C)Cn1cc(C(=O)O)c(=O)c2ccc3c(nnn3C)c21`, the minimum inhibitory concentration (MIC) in series [1] was more than 64 µg/mL; in series [2], more than 64 µg/mL; in series [3], more than 64 µg/mL; in series [4] it was more than 64 µg/mL; in series [5], 64 µg/mL (≈ 215 µM); in [6], more than 64 µg/mL. Moreover, the MIC in series [7] is more than 64 µg/mL; in series [8] it was more than 64 µg/mL; in [9], more than 64 µg/mL; in series [10], more than 64 µg/mL; in series [11] it was more than 64 µg/mL; in [12], 32 µg/mL (≈ 107 µM). The MIC in series [13] is 64 µg/mL (≈ 215 µM); in [14], more than 64 µg/mL.

With `Cn1nnc2c3c(ccc21)c(=O)c(C(=O)O)cn3CC1CC1`, the MIC in series [1] was more than 64 µg/mL; in [2] it was more than 64 µg/mL; in [3] it was more than 64 µg/mL; in series [4], more than 64 µg/mL; in [5], 64 µg/mL (≈ 215 µM); in series [6], more than 64 µg/mL. Moreover, the MIC in series [7] was more than 64 µg/mL; in series [8], more than 64 µg/mL; in series [9], more than 64 µg/mL; in series [10] it was more than 64 µg/mL; in [11], more than 64 µg/mL; in series [12], 16 µg/mL (≈ 53.6 µM). In addition, the MIC was 32 µg/mL (≈ 107 µM) in series [13] and more than 64 µg/mL in series [14].

Regarding `Cn1nnc2c3c(ccc21)c(=O)c(C(=O)O)cn3CC1CCC1`, the MIC was more than 64 µg/mL in series [1]; more than 64 µg/mL in series [2]; more than 64 µg/mL in series [3]; more than 64 µg/mL in series [4]; 64 µg/mL (≈ 205 µM) in series [5]; more than 64 µg/mL in series [6]. Besides, the minimal inhibitory concentration (MIC) in [7] is more than 64 µg/mL; in series [8] it was more than 64 µg/mL; in [9] it was more than 64 µg/mL; in series [10], more than 64 µg/mL; in [11], more than 64 µg/mL; in series [12], 16 µg/mL (≈ 51.2 µM). The MIC was 32 µg/mL (≈ 102 µM) in series [13] and more than 64 µg/mL in [14].

In the case of `Cn1cc(C(=O)O)c(=O)c2ccc3c(nnn3C)c21`, the MIC in series [1] is more than 64 µg/mL; in [2] it was more than 64 µg/mL; in [3], more than 64 µg/mL; in series [4], more than 64 µg/mL; in series [5], 5 µg/mL (≈ 19.4 µM); in [6], more than 64 µg/mL. The MIC was more than 64 µg/mL in [7]; more than 64 µg/mL in series [8]; more than 64 µg/mL in series [9]; more than 64 µg/mL in series [10]; more than 64 µg/mL in series [11]; 0.5 µg/mL (≈ 1.94 µM) in [12]. Moreover, the values for the MIC in series [13] and in series [14] were 0.5 µg/mL (≈ 1.94 µM) and more than 64 µg/mL, respectively. This molecule registered a CC50 at 96 h in [15] of more than 100 µg/mL.
